ChEMBL document CHEMBL1165950, “Design and synthesis of new potent anticancer pyrazoles with high FLT3 kinase inhibitory selectivity” (Bioorg Med Chem, 2010)

Tests used:
Type in all cases: functional
OVCAR-8 = experiment: Cytotoxicity against human OVCAR8 cells assessed as cell growth at 100 nM after 48 hrs by sulforhodamine B assay; details: OVCAR-8, 48 h, read-out: Activity
BT-549 = experiment: Cytotoxicity against human BT549 cells assessed as cell growth at 100 nM after 48 hrs by sulforhodamine B assay; details: BT-549, 48 h, read-out: Activity
Outline: (§1)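 NCI-60 five-dose screen. Cells were grown in RPMI 1640 with 5% FBS and 2 mM L-glutamine, plated at 5000–40,000 cells/well and preincubated for 24 h. Time-zero plates were TCA-fixed. DMSO-solubilized drug was added at five concentrations (10-fold or ½-log serial dilutions) for 48 h at 37 °C, 5% CO2. Cells were TCA-fixed, stained with 0.4% SRB and read at 515 nm. Percent growth used time-zero, control and test absorbances.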

ACHN = experiment: Cytotoxicity against human ACHN cells assessed as cell growth at 10 uM; details: read-out: Activity
Outline: (§2)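 Single-dose NCI-60 screen at 10 µM. Cells were grown in RPMI 1640 with 5% FBS and 2 mM L-glutamine, then treated for 48 h at 37 °C. Protein was measured by SRB staining with absorbance at 515 nm. Percentage growth was recorded, and inhibition percentage was calculated as 100 minus growth percentage.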

TK-10 = experiment: Cytotoxicity against human TK10 cells assessed as cell growth at 10 uM; details: read-out: Activity
Outline: (§3)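 NCI-60 screen: cells grown in RPMI 1640 with 5% FBS and 2 mM L-glutamine, plated at 5000–40,000 cells/well according to doubling time, and preincubated 24 h at 37 °C, 5% CO2. The single 10 µM dose (DMSO stock) was added, then incubated 48 h. Cells were TCA-fixed and stained with 0.4% SRB, read at 515 nm, and growth % calculated against time-zero and control plates.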

SF-539 = experiment: Cytotoxicity against human SF539 cells assessed as cell growth at 1 uM after 48 hrs by sulforhodamine B assay; details: SF-539, 48 h, read-out: Activity
HCT-15 = experiment: Cytotoxicity against human HCT15 cells assessed as cell growth at 0.01 uM after 48 hrs by sulforhodamine B assay; details: HCT-15, 48 h, read-out: Activity
CCRF-CEM [1] = experiment: Growth inhibition of human CCRF-CEM cells after 48 hrs by sulforhodamine B assay
Outline: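 NCI five-dose SRB assay in RPMI 1640 with 5% FBS and 2 mM L-glutamine. Cells were preincubated 24 h, then exposed 48 h at 37 °C to five concentrations (10-fold or half-log serial dilutions from DMSO stocks). TCA fixation, SRB staining, and absorbance at 515 nm followed. IC50 was taken where [(Ti−Tz)/(C−Tz)]×100 = 50, with Tz as time-zero cell density.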

SNB-75 [2] = experiment: Cytotoxicity against human SNB75 cells assessed as cell growth at 0.01 uM after 48 hrs by sulforhodamine B assay; details: SNB-75, 48 h, read-out: Activity
SK-MEL-5 = experiment: Cytotoxicity against human SK-MEL-5 cells assessed as cell growth at 0.01 uM after 48 hrs by sulforhodamine B assay; details: SK-MEL-5, 48 h, read-out: Activity
NCI-H460 = experiment: Cytotoxicity against human NCI-H460 cells assessed as cell growth at 0.001 uM after 48 hrs by sulforhodamine B assay; details: NCI-H460, 48 h, read-out: Activity
U-251 [3] = experiment: Cytotoxicity against human U251 cells assessed as cell growth at 0.001 uM after 48 hrs by sulforhodamine B assay; details: U-251, 48 h, read-out: Activity
MOLT-4 [4] = experiment: Growth inhibition of human MOLT4 cells after 48 hrs by sulforhodamine B assay; details: MOLT-4, 48 h
Outline: (§4)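 NCI 60-cell screen, five-dose mode. Cells grown in RPMI 1640 with 5% FBS and 2 mM L-glutamine and plated at 5000-40,000 cells/well according to doubling time. After 24 h preincubation, a Tz plate was TCA-fixed. Five concentrations (10-fold or 1/2 log dilutions) were applied for 48 h at 37 °C. SRB staining read at 515 nm. IC50 taken from [(Ti-Tz)/(C-Tz)]×100 = 50.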

HOP-92 = experiment: Growth inhibition of human HOP92 cells after 48 hrs by sulforhodamine B assay; details: HOP-92, 48 h; outline: as §4
SNB-75 [5] = experiment: Growth inhibition of human SNB75 cells after 48 hrs by sulforhodamine B assay; details: SNB-75, 48 h; outline: as §4
SK-MEL-2 [6] = experiment: Growth inhibition of human SK-MEL-2 cells after 48 hrs by sulforhodamine B assay; details: SK-MEL-2, 48 h; outline: as §4
OVCAR-5 = experiment: Growth inhibition of human OVCAR5 cells after 48 hrs by sulforhodamine B assay; details: OVCAR-5, 48 h; outline: as §4
CCRF-CEM [7] = experiment: Cytotoxicity against human CCRF-CEM cells assessed as cell growth at 100 nM after 48 hrs by sulforhodamine B assay; details: read-out: Activity; outline: as §1
HOP-62 = experiment: Cytotoxicity against human HOP62 cells assessed as cell growth at 100 nM after 48 hrs by sulforhodamine B assay; details: HOP-62, 48 h, read-out: Activity
NCI-H23 [8] = experiment: Cytotoxicity against human NCI-H23 cells assessed as cell growth at 100 nM after 48 hrs by sulforhodamine B assay; details: NCI-H23, 48 h, read-out: Activity
UO-31 = experiment: Growth inhibition of human UO31 cells after 48 hrs by sulforhodamine B assay; details: UO-31, 48 h; outline: as §4
MOLT-4 [9] = experiment: Cytotoxicity against human MOLT4 cells assessed as cell growth at 10 uM; details: read-out: Activity; outline: as §3
SN12C = experiment: Cytotoxicity against human SN12C cells assessed as cell growth at 1 uM after 48 hrs by sulforhodamine B assay; details: read-out: Activity
HT-29 = experiment: Cytotoxicity against human HT-29 cells assessed as cell growth at 10 uM; details: read-out: Activity; outline: as §2
MOLT-4 [10] = experiment: Cytotoxicity against human MOLT4 cells assessed as cell growth at 10 uM after 48 hrs by sulforhodamine B assay; details: MOLT-4, 48 h, read-out: Activity
NCI-H23 [11] = experiment: Cytotoxicity against human NCI-H23 cells assessed as cell growth at 10 uM after 48 hrs by sulforhodamine B assay; details: NCI-H23, 48 h, read-out: Activity
U-251 [12] = experiment: Cytotoxicity against human U251 cells assessed as cell growth at 10 uM after 48 hrs by sulforhodamine B assay; details: U-251, 48 h, read-out: Activity
SK-MEL-2 [13] = experiment: Cytotoxicity against human SK-MEL-2 cells assessed as cell growth at 10 uM after 48 hrs by sulforhodamine B assay; details: SK-MEL-2, 48 h, read-out: Activity
MDA-MB-231 = experiment: Cytotoxicity against human MDA-MB-231 cells assessed as cell growth at 10 uM after 48 hrs by sulforhodamine B assay; details: MDA-MB-231, 48 h, read-out: Activity
[14] = read-out: LC50 (the source's name)

Cc1cc(O)cc(-c2nn(CC#N)cc2-c2ccnc(-c3ccc(N(C)C)cc3)c2)c1 showed a growth at 0.1 µM (OVCAR-8) of 89%, a growth at 0.1 µM (BT-549) of 87% and a growth at 10 µM (ACHN) of 31.2%. It also gave a growth at 10 µM (TK-10) of 52.5%, a growth at 1 µM (SF-539) of -34% and a growth at 0.01 µM (HCT-15) of 92%. It also gave a GI50 (CCRF-CEM [1]) of 3.59 µM, an LC50 (CCRF-CEM [1]) of over 100 µM and a TGI (CCRF-CEM [1]) of over 100 µM. The growth at 0.01 µM (SNB-75 [2]) was 75%, the growth at 0.01 µM (SK-MEL-5) was 90% and the growth at 0.001 µM (NCI-H460) was 109%. It also gave a growth at 0.001 µM (U-251 [3]) of 101%, a GI50 (MOLT-4 [4]) of 3.17 µM and an LC50 (MOLT-4 [4]) of over 100 µM. It also gave a TGI (MOLT-4 [4]) of 46 µM, a GI50 (HOP-92) of 3.03 µM and a TGI (HOP-92) of 46.8 µM. The CC50 (HOP-92; [14]) was over 100 µM, the GI50 (SNB-75 [5]) was 1.86 µM and the TGI (SNB-75 [5]) was 5.94 µM. For the same compound, the CC50 (SNB-75 [5]; [14]) was over 100 µM, the GI50 (SK-MEL-2 [6]) was 4.15 µM and the TGI (SK-MEL-2 [6]) was 15.8 µM. For the same compound, the CC50 (SK-MEL-2 [6]; [14]) was over 100 µM, the GI50 (OVCAR-5) was 1.49 µM and the TGI (OVCAR-5) was 60.4 µM. For the same compound, the CC50 (OVCAR-5; [14]) was over 100 µM, the growth at 0.1 µM (CCRF-CEM [7]) was 96% and the growth at 0.1 µM (HOP-62) was 80%. The growth at 0.1 µM (NCI-H23 [8]) was 98%, the GI50 (UO-31) was 3.23 µM and the TGI (UO-31) was 32.5 µM. It also gave a CC50 (UO-31; [14]) of over 100 µM, a growth at 10 µM (MOLT-4 [9]) of 28.1% and a growth at 1 µM (SN12C) of 26%. The growth at 10 µM (HT-29) was 20.5%, the growth at 10 µM (MOLT-4 [10]) was -6% and the growth at 10 µM (NCI-H23 [11]) was -37%. For the same compound, the growth at 10 µM (U-251 [12]) was -66%, the growth at 10 µM (SK-MEL-2 [13]) was -46% and the growth at 10 µM (MDA-MB-231) was -21%.
